Six compounds from paper PMC2764440 (Nucleic Acids Research, 2009) can be followed below.

Series [1] has as its system MCEC. The series is described as follows: Inhibitor studies: uptake of F complexes. Conditions: Mus musculus, read-out: reduction (inhibition) of uptake of F complexes. The class given is cell-based. The method, boiled down: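 Mouse corneal endothelial cells (MCEC; DMEM, 10% FBS, full serum) were seeded at 2.2 × 10^5/well one day before. Complexes of test peptide with Cy5-labelled luciferase plasmid were formed in 10 mM phosphate buffer pH 7.0, added with inhibitor at non-toxic working levels, and incubated 3 h at 37°C. Cells were washed, trypsinised and read by flow cytometry (mean fluorescence, 10 000 gated cells), relative to vehicle (DMSO or water) = 100%.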

In series [2] the test system is MCEC. The series is described as follows: Inhibitor studies: luciferase gene expression mediated by F complexes. The series is classed as cell-based, mouse.
A further series concerns CD4+ T-cells. The series is described as follows: T-cell proliferation assay. The series is classed as cell-based, mouse. Particulars: 1-MT 0.75 mM. The method, boiled down: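 CD4+ responder T cells from C3H mouse spleens (10^5/well, anti-CD3/CD28 bead-stimulated) were co-cultured 3 days with 5 × 10^4 mitomycin C-treated (40 µg/ml, 30 min) MCEC. The MCEC were untransfected or transfected with test peptide carrying IDO or GFP plasmid, with or without 0.75 mM final 1-methyl-dl-tryptophan. [3H]thymidine (1 µCi/well) was added and incorporation was counted 16 h later.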

For orientation: inhibition means the share of the control response that was lost under treatment.

Take `COC(=O)Nc1nc2ccc(C(=O)c3cccs3)cc2[nH]1` [nocodazole]: the inhibition at 4.5 µg/mL with MCEC [1] worked out at 58.2%. Also, the “increase of gene expression mediated by F complexes” value in the series on MCEC [2] (nocodazole 4.5 µg/ml, N/P 20, luciferase 72 h later, relative to vehicle control) was 2.35 times. With `CCCCC[C@@H](O)[C@H]1C(=O)O[C@H](C)[C@@H](O)/C=C/C=C/C=C/C=C/C=C(\C)[C@@H](O)C[C@H](O)C[C@H](O)C[C@H](O)C[C@H](O)C[C@H](O)C[C@@H]1O` [Filipin, filipin III], the inhibition at 1 µg/mL in the series on MCEC [1] stood at 48.6%.

Take `C=C1[C@@H](C)[C@H]2[C@H](Cc3ccccc3)NC(=O)[C@]23[C@H](OC(C)=O)/C=C/[C@@](C)(O)C(=O)[C@@H](C)C/C=C/[C@H]3[C@@H]1O` [cytochalasin, cytochalasin D]: the inhibition at 5 µg/mL in the series on MCEC [1] was 58.5%.

Regarding `Cn1cc(CC(N)C(=O)O)c2ccccc21` (racemic) [1-MT, 1-methyl-DL-tryptophan], the “effect on the inhibition of T-cell proliferation by IDO-transfected MCEC” value in the series on CD4+ T-cells is reported as “reversed”. `CCN(c1nc(N)c(C(=O)NC(=N)N)nc1Cl)C(C)C` [EIPA, 5-(N-ethyl-N-isopropyl)amiloride]: the inhibition at 25 µg/mL in the series on MCEC [1] stood at 32.9%. Consider `O=C(N/N=C/c1ccc(O)c(O)c1)c1cc2ccccc2cc1O` [dynasore], for which, in the series with MCEC [1], the inhibition at 6.8 µg/mL stood at 64.7%. Besides, in the series on MCEC [2] (dynasore 6.8 µg/ml, MCEC), the “toxicity during the longer incubation period used for gene expression assays” value is reported as “pronounced toxicity”.
